Published values collected from several papers.
Lines come from different studies, so protocols differ. pIC50: −log10 of the molar value.
OGT: UDP-N-acetylglucosamine--peptide N-acetylglucosaminyltransferase 110 kDa subunit (OGT, Homo sapiens, UniProt O15294)
OPRD1: Delta-type opioid receptor (OPRD1, Homo sapiens, UniProt P41143)
HTR3A: 5-hydroxytryptamine receptor 3A (HTR3A, Homo sapiens, UniProt P46098)
ADRA2A: Alpha-2A adrenergic receptor (ADRA2A, Homo sapiens, UniProt P08913)
gag-pol reverse transcriptase: Gag-Pol polyprotein, reverse transcriptase (gag-pol, Human immunodeficiency virus 1, UniProt P03366)

SMILES | target | test | conditions | pIC50
CC[C@H](C)[C@H](NC(=O)[C@H](CO)NC(=O)[C@H](Cc1ccc(O)cc1)NC(=O)[C@H](CCCCN)NC(=O)[C@@H]1CCCN1C(=O)[C@H](CCSC)NC(=O)[C@H](Cc1ccccc1)NC(=O)[C@H](CCSC)NC(=O)[C@@H](NC(=O)[C@@H]1CCCN1C(=O)[C@H](Cc1ccccc1)NC(=O)[C@H](CC(=O)O)NC(=O)CN)C(C)C)C(=O)N[C@H](C(=O)N[C@@H](Cc1ccccc1)C(=O)N[C@@H](CCCCN)C(=O)N[C@@H](CCCCN)C(=O)O)[C@@H](C)CC | OGT | enzyme activity, inhibitor, fluorescence |  | 4.80
CC(C)Cc1ccc([C@@H](C)C(=O)O)cc1 | Histone acetyltransferase p300 (EP300, Homo sapiens, UniProt Q09472) | enzyme activity, inhibitor, mobility shift |  | ~2.22
CCC[C@H](CNC)NC[C@H](Cc1ccc(O)cc1)NCCC1CCCC1 | OPRD1 | cell-free assay |  | < 5.00
C[C@H](N)Cn1ncc2ccc3c(c21)CCCO3 | HTR3A | ligand displacement, radioligand |  | 4.50
CCOC(=O)c1cncn1[C@H](C)c1ccc(C2(C(F)(F)F)N=N2)cc1 | HTR3A | ion current, two-electrode voltage clamp | oocytes | 5.05
CN1CCN(C2=Nc3ccccc3Oc3ccc(Cl)cc32)CC1 | HTR3A | ligand displacement, radioligand |  | 6.42
CCCCCCCCC[C@@H]1CC(=O)NCC(=O)N[C@H](Cc2ccc(O)cc2)C(=O)NCC(=O)N[C@@H](Cc2ccccc2)C(=O)O1 | OPRD1 | ligand displacement, radioligand |  | 4.42
CN1CCC(=C2c3ccccc3CCc3sccc32)CC1 | ADRA2A | ligand displacement, radioligand |  | 6.24
CC(C)[C@H](CNCc1ccccc1)N1CCN(CCC2CC3CCC2C3)[C@@H](Cc2ccccc2)C1 (stereo partly shown) | OPRD1 | cell-free assay |  | < 5.00
CCN(CC)C(=O)C1CN2CCc3cc(OC)c(OC)cc3C2CC1OC(C)=O (stereo not shown) | ADRA2A | ligand displacement, radioligand |  | 6.08
CNC[C@@H](Cc1ccc(O)cc1)N1CCN(CCc2cccc(C)c2)[C@@H](C(C)C)C1 | OPRD1 | cell-free assay |  | < 5.00
Nc1c(S(=O)(=O)O)cc(Nc2ccc(Nc3nc(Cl)nc(Nc4cccc(S(=O)(=O)O)c4)n3)c(S(=O)(=O)O)c2)c2c1C(=O)c1ccccc1C2=O | P2X purinoceptor 2 (P2RX2, Homo sapiens, UniProt Q9UBL9) | calcium signal, antagonist |  | 5.72
CCC[C@H](CN[C@H](CNC)Cc1ccc(O)cc1)NCCC1CCCC1 | OPRD1 | cell-free assay |  | < 5.00
CC(C)c1ccc(O)c(=O)c(O)c1 | gag-pol reverse transcriptase | enzyme activity, inhibitor, FRET |  | 6.51
Cc1cn([C@H]2CC[C@@H](OC(C(=O)O)C(=O)O)C2)c(=O)[nH]c1=O | gag-pol reverse transcriptase | enzyme activity, inhibitor, radiometric |  | < 3.19
CCCC[C@H](CNCc1ccccc1)N1CCN(CC(C)C)[C@H](Cc2ccc(O)cc2)C1 | OPRD1 | cell-free assay |  | < 5.00
CC[C@H](C)[C@H](NC(=O)[C@H](CO)NC(=O)[C@H](Cc1ccc(O)cc1)NC(=O)[C@H](CCCCN)NC(=O)[C@@H]1CCCN1C(=O)[C@H](CCSC)NC(=O)[C@H](Cc1ccccc1)NC(=O)[C@H](CCSC)NC(=O)[C@@H](NC(=O)[C@@H]1CCCN1)C(C)C)C(=O)N[C@H](C(=O)N[C@@H](Cc1ccccc1)C(=O)O)[C@@H](C)CC | OGT | enzyme activity, inhibitor, fluorescence |  | 4.70
CC(C)[C@@H]1CN([C@@H](CNCc2ccccc2)C(C)C)CCN1CCc1ccccc1 | OPRD1 | cell-free assay |  | < 5.00
CC(CCc1ccccc1)NC(C)C(O)c1ccc(O)cc1 (stereo not shown) | ADRA2A | ligand displacement, radioligand |  | 5.03
